From ChEMBL document CHEMBL1141864, “Structure-activity relationships in 1,4-benzodioxan-related compounds. 8.(1) {2-[2-(4-chlorobenzyloxy)phenoxy]ethyl}-[2-(2,6-dimethoxyphenoxy)ethyl]amine (clopenphendioxan) as a tool to highlight the involvement of alpha1D- and alpha1B-adrenoreceptor subtypes in the regulation of human PC-3 …” (J Med Chem, 2005)

Columns and labels:
[1] = target: T1, 5-hydroxytryptamine receptor 1A (Homo sapiens, UniProt P08908); assay: Displacement of [3H]8-hydroxy-2-(di-n-propylamino)tetralin from cloned human 5HT1A receptor expressed in HeLa cells; assay type: cell-based
T1 sequence (P08908 whole entry): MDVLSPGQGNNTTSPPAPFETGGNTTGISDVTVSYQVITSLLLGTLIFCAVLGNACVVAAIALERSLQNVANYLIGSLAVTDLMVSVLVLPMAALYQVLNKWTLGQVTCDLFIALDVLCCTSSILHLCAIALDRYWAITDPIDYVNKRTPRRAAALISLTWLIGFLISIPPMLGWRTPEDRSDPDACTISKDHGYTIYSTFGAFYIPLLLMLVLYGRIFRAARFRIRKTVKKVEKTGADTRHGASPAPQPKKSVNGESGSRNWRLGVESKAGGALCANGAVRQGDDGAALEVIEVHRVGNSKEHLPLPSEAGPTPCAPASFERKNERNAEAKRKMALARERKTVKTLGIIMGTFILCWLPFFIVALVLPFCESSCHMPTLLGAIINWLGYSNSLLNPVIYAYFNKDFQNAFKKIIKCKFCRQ
In short: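 Radioligand binding on cloned human receptors, with [3H]prazosin for α1 subtypes (CHO cells) and [3H]8-OH-DPAT for 5-HT1A (HeLa cells); each experiment in triplicate, Ki from two to three experiments agreeing within ±20%, reported as pKi.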

[2] = target: T2, Alpha-1D adrenergic receptor (Rattus norvegicus) (UniProt P23944); assay: ADRA1D blocking activity assessed by antagonism of (-)-NE induced contractions on isolated rat thoracic aorta; assay type: functional, tissue-based
T2 sequence (whole entry): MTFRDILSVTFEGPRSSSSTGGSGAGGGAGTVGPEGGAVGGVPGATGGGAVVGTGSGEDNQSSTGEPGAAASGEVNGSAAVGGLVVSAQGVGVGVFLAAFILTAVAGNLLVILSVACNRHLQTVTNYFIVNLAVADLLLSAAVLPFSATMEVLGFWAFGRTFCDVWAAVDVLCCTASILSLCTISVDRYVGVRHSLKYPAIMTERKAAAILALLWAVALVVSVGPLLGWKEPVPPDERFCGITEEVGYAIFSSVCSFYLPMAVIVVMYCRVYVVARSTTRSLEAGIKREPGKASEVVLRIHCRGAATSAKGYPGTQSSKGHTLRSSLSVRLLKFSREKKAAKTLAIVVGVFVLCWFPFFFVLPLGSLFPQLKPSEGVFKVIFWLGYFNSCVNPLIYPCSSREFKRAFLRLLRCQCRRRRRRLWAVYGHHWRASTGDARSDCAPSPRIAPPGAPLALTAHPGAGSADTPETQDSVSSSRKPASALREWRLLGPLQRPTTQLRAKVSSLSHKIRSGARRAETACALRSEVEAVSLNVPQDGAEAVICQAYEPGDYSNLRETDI
In short: (§1)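 Isolated rat tissue: each antagonist concentration tested four times over 0.01–1 μM; pK_B calculated by van Rossum method from shifts of (-)-noradrenaline contraction curves (vas deferens, α1A; thoracic aorta, α1D) or (-)-phenylephrine contraction curves (spleen, α1B).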

[3] = target: T3, Alpha-1B adrenergic receptor (Rattus norvegicus) (UniProt P15823); assay: ADRA1B blocking activity assessed by antagonism of (-)-phenylephrine induced contractions on isolated rat spleen; assay type: functional, tissue-based; in short: as §1
T3 sequence (whole entry): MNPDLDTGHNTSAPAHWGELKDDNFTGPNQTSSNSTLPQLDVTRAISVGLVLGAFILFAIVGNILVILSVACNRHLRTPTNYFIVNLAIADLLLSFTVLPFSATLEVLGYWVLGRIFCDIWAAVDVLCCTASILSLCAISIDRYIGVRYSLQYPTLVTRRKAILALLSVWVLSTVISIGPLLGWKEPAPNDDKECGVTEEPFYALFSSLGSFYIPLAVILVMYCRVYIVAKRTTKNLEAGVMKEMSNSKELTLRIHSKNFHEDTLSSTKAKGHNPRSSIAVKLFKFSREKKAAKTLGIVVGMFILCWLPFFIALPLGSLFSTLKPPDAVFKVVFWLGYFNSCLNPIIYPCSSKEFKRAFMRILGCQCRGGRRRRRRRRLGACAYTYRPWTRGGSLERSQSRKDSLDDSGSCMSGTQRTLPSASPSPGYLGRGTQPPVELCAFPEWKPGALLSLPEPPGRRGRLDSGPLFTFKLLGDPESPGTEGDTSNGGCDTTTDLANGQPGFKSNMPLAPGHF

[4] = target: T4, Alpha-1D adrenergic receptor (Homo sapiens, UniProt P25100); assay: Displacement of [3H]prazosin from cloned human ADRA1D expressed in CHO cells; assay type: cell-based
T4 sequence (P25100 whole entry): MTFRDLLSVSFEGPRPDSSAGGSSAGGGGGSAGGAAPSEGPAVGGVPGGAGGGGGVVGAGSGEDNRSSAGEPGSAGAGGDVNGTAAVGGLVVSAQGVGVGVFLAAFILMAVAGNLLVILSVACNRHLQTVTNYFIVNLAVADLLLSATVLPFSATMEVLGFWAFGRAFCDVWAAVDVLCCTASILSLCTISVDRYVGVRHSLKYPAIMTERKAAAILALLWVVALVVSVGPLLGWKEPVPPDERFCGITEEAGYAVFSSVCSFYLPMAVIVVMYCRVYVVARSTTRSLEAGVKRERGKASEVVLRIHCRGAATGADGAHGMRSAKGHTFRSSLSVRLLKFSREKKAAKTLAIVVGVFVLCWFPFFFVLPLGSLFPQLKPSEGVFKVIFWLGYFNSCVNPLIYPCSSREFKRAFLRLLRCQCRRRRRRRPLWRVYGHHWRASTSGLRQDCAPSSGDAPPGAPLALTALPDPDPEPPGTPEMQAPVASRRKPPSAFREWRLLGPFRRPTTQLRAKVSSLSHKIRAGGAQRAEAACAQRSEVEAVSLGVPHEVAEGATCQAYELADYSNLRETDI

[5] = target: T5, Alpha-1B adrenergic receptor (Homo sapiens, UniProt P35368); assay: Displacement of [3H]prazosin from cloned human ADRA1B expressed in CHO cells; assay type: cell-based
T5 sequence (P35368 whole entry): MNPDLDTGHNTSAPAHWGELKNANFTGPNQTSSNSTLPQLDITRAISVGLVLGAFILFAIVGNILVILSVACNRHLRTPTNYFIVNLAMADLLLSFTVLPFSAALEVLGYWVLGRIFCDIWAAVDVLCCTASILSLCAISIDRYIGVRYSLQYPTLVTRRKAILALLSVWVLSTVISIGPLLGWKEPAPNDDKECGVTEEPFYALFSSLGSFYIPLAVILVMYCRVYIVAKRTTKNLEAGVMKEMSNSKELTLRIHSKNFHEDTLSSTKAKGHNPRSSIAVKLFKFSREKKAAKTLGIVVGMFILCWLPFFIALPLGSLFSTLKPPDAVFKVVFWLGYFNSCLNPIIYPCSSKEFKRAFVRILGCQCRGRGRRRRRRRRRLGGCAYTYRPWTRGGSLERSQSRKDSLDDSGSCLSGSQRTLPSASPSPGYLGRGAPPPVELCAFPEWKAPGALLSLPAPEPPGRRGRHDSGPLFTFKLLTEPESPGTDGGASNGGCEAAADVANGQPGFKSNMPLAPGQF

Structure (SMILES) | Ki [1] [nM] | pKb [2] | pKb [3] | Ki [4] [nM] | Ki [5] [nM]
COc1cccc(OC)c1OCCNCCOc1ccccc1OCc1cccc([N+](=O)[O-])c1 | 20.9 | 9.28 | 8.74 | 0.0631 | 0.794
COc1cccc(OC)c1OCCNCCOc1ccccc1OCc1cccc(C)c1 | 18.2 | 8.85 | 8.2 | 0.2 | 0.251
COc1cccc(OC)c1OCCNCCOc1ccccc1OCc1ccccc1C | 11.2 | 8.64 | 7.67 | 0.126 | 0.794
COc1cccc(OC)c1OCCNCCOc1ccccc1OCc1ccccc1 | 11.7 | 9.37 | 8.3 | 0.0676 | 0.537
COc1ccc(COc2ccccc2OCCNCCOc2c(OC)cccc2OC)cc1 | 17.4 | 9.21 | 9.51 | 0.1 | 0.398
COc1cccc(OC)c1OCCNCCOc1ccccc1OCc1ccccc1Cl | 4.79 | 8.59 | 7.52 | 0.251 | 0.562
COc1cccc(OC)c1OCCNCCOc1ccccc1OCc1ccc([N+](=O)[O-])cc1 | 11.7 | 9.41 | 9.02 | 0.0501 | 0.398
COc1cccc(OC)c1OCCNCCOc1ccccc1OCc1ccccc1[N+](=O)[O-] | 24 | 8.95 | 8.56 | 0.912 | 2.51
COc1cccc(OC)c1OCCNCCOc1ccccc1OCc1ccc(Cl)cc1 [CLOPENPHENDIOXAN] | 15.5 | 9.11 | 8.06 | 0.0316 | 1
COc1ccccc1COc1ccccc1OCCNCCOc1c(OC)cccc1OC | 23.4 | 8.86 | 8.13 | 2 | 6.31
COc1cccc(COc2ccccc2OCCNCCOc2c(OC)cccc2OC)c1 | 30.9 | 9.12 | 8.31 | 0.316 | 2
COc1cccc(OC)c1OCCNCCOc1ccccc1OCc1cccc(Cl)c1 | 6.61 | 8.72 | 7.93 | 0.0501 | 0.158
COc1cccc(OC)c1OCCNCCOc1ccccc1OCc1ccc(C)cc1 | 22.4 | 9.12 | 8.43 | 0.0631 | 0.251
